# Measured values reported in ChEMBL document CHEMBL1152580, “Toward establishing structure-activity relationships for oxygenated coumarins as differentiation inducers of promonocytic leukemic cells” (Bioorg Med Chem, 2009).
# pIC50: −log10 of the molar value. The source made the active and inactive calls. No cut-off for these calls is given here.
# How the values were obtained:
# [1] = system: U-937; assay: Growth inhibition of human U937 cells assessed as [3H]5-methyl thymidine incorporation after 48 hrs by liquid scintillation counting; assay type: functional, cell-based
# In short: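 Exponentially growing U-937 cells (10⁴ per well in RPMI 1640) exposed to coumarins up to 2.0 mM or 0.0001% (v/v) DMSO for 48 h. 0.5 µCi [³H]5-methyl thymidine added 12 h before the end. Cells harvested, incorporation read by liquid scintillation counting as % of DMSO control. IC50 from sigmoidal dose-response fit; quadruplicate, at least four independent experiments.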
# [2] = system: U-937; assay: Cytotoxicity against human U937 cells after 48 hrs by trypan blue assay; assay type: functional; conditions: U-937, 48 h
# In short: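 U-937 cells in exponential growth seeded at 10⁵ cells/mL RPMI 1640, exposed to coumarin 0.15 µM to 2.0 mM or 0.0001% (v/v) DMSO vehicle for 48 h at 5% CO₂. Viable cells counted by trypan blue exclusion (0.4%, 5 min) in a hemocytometer. CC50 from sigmoidal dose-response fit; quadruplicate, at least four independent experiments.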
# [3] = system: U-937; assay: Induction of human U937 cell differentiation assessed as increase in rhC5a-stimulated intracellular calcium at 50 uM after 2 days; assay type: functional, cell-based
# In short: (§1)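 CD88 read-out as C5a-evoked Ca²⁺ release: U-937 cells (1 × 10⁶/mL) treated 48 h with 5, 25 or 50 µM compound, 400 µM dbcAMP or 0.0001% DMSO. Loaded with 2 µM Fura 2-AM in BSS pH 7.5, 30 min, 37 °C, then 2 × 10⁶ cells/mL. F340/F380 (emission 505 nm) recorded for 8 min at 37 °C with rhC5a or ATP injection. Calibrated with Triton X-100/EGTA; ≥3 experiments.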
# [4] = system: U-937; assay: Induction of human U937 cell differentiation assessed as expression of CD88 receptor at 50 uM after 2 days; assay type: functional, cell-based; in short: as §1
# [5] = system: U-937; assay: Induction of human U937 cell differentiation assessed as expression of CD88 receptor at 5 uM after 2 days; assay type: functional, cell-based; in short: as §1
# [6] = system: U-937; assay: Growth inhibition of human U937 cells assessed as cell proliferation after 72 hrs; assay type: functional, cell-based; conditions: TDE = time-dependent effect
# In short: (§2)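 U-937 cells seeded at 10⁵ cells/mL and treated with 25 or 50 µM compound, 400 µM dbcAMP (positive control) or 0.0001% (v/v) DMSO for up to 72 h (sampled at 24, 48, 72 h). Cell number counted on a Coulter Z-1, with density kept ≤1 × 10⁶ cells/mL. Expressed as % of DMSO control; n = 3.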
# [7] = system: U-937; assay: Growth inhibition of human U937 cells assessed as proliferation at 50 uM after 72 hrs; assay type: functional; conditions: U-937, 72 h, read-out: Activity; in short: as §2
# [8] = system: U-937; assay: Induction of human U937 cell differentiation assessed as burst oxidative capacity at 25 uM after 72 hrs by NBT reduction assay relative to control; assay type: functional, cell-based
# In short: (§3)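 NBT reduction: U-937 cells (2 × 10⁵/mL) treated 72 h with 25 or 50 µM compound, 1 µM ATRA (positive control) or 0.0001% (v/v) DMSO. Washed, then incubated in RPMI containing 1 mg/mL NBT and 1 µg/mL PMA for 30 min at 37 °C. Formazan dissolved in DMSO, A570 read relative to DMSO control (=1); n = 3.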
# [9] = system: U-937; assay: Induction of human U937 cell differentiation assessed as expression of CD11b levels at 50 uM after 72 hrs relative to control; assay type: functional, cell-based
# In short: (§4)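 U-937 cells (2 × 10⁵/mL) treated 72 h with 25 or 50 µM compound, 400 µM dbcAMP (positive control) or 0.0001% (v/v) DMSO. Washed in PBS, stained with saturating PE anti-CD11b or isotype control, 4 °C, 30 min. Analysed by flow cytometry, ≥5000 events; CD11b relative to DMSO control (=1); n = 3.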
# [10] = system: U-937; assay: Induction of human U937 cell differentiation assessed as increase in rhC5a-stimulated intracellular calcium at 25 uM after 2 days; assay type: functional, cell-based; in short: as §1
# [11] = system: U-937; assay: Induction of human U937 cell differentiation assessed as expression of CD88 receptor at 25 uM after 2 days; assay type: functional, cell-based; in short: as §1
# [12] = system: U-937; assay: Induction of human U937 cell differentiation assessed as burst oxidative capacity at 50 uM after 72 hrs by NBT reduction assay relative to control; assay type: functional, cell-based; in short: as §3
# [13] = system: U-937; assay: Induction of human U937 cell differentiation assessed as expression of CD11b levels at 25 uM after 72 hrs relative to control; assay type: functional, cell-based; in short: as §4
SMILES,pIC50 [1],CC50 [2] [µM],also measured
C=C(C)C(O)COc1cc2oc(=O)ccc2cc1OC (configuration not stated),< 3.40,704,
CC(C)(O)C(O)COc1c2c(cc3oc(=O)ccc13)OCO2 (configuration not stated),3.72,420,Activity [3]: Active; Activity [4]: Active; Activity [5]: inactive; growth inhibition (GI) [6]: tde; growth at 50 µM [7]: 38%; Activity [8]: Active; Activity [9]: inactive
COc1cc(OC)c2ccc(=O)oc2c1O [LEPTODACTYLONE],< 3.40,> 2000,
COc1c2c(cc3ccc(=O)oc13)OCO2,< 3.40,> 2000,
O=c1ccc2ccc3c(c2o1)OCO3,< 3.40,> 2000,
COc1cc(OC)c2ccc(=O)oc2c1OCC=C(C)C [ARTANIN],3.75,535,
COC(C)(C)C(O)COc1c2c(cc3oc(=O)ccc13)OCO2 (configuration not stated),4.60,365,Activity [10]: Active; Activity [3]: Active; Activity [11]: Agonist; Activity [4]: Active; Activity [5]: inactive; growth inhibition (GI) [6]: tde; growth at 50 µM [7]: 62.5%; Activity [8]: Active; Activity [12]: Active; Activity [13]: inactive; Activity [9]: inactive
O=c1ccc2c(Br)c3c(cc2o1)OCO3,< 3.40,> 2000,
CC(C)(Cl)C(O)COc1c2c(cc3oc(=O)ccc13)OCO2 (configuration not stated),3.64,567,
O=c1ccc2cc3c(cc2o1)OCO3 [AYAPIN],< 3.40,> 2000,
O=c1ccc2c(O)c3c(cc2o1)OCO3,3.59,> 2000,
COc1cc2oc(=O)ccc2c(OC)c1O [FRAXINOL],< 3.40,> 2000,
CC(C)=CCOc1cc2oc(=O)ccc2cc1O [PRENYLETIN],< 3.40,820,
O=c1ccc2ccccc2o1 [COUMARIN],< 3.40,> 2000,
CC(C)=CCOc1c2c(cc3oc(=O)ccc13)OCO2,5.46,266,
COc1c2c(c(OC)c3oc(=O)ccc13)OCO2,< 3.40,> 2000,
"COc1cc2oc(=O)ccc2c(OC)c1OC [5,6,7-TRIMETHOXYCOUMARIN]",3.74,790,
O=c1ccc2c(F)c3c(cc2o1)OCO3,< 3.40,> 2000,
COc1c2c(cc3oc(=O)ccc13)OCO2,5.66,252,
CC1(C)OC1COc1c2c(cc3oc(=O)ccc13)OCO2 (configuration not stated),< 3.40,899,
COc1cc(OC)c2ccc(=O)oc2c1OC,< 3.40,> 2000,
COc1cc2ccc(=O)oc2cc1OCC=C(C)C [PRENYLETIN 6-METHYL ETHER],< 3.40,799,
